According to PMC8162271 (Chemical Science, 2020):

How the values were obtained:
[1] = biological target: Cu(II)–Aβ42 (Homo sapiens, UniProt P05067); assay: Aβ42 aggregation inhibition experiments; assay type: biochemical; conditions: 24 h; for MW distribution of Aβ42 species by gel/Western blot: [Aβ42] 25 μM, [CuCl2] 25 μM, [flavonoid] 50 μM, pH 6.6, 37 °C; for morphology of Aβ42 aggregates by TEM: Cu(II)–Aβ42, [flavonoid] 50 μM
[2] = biological target: Zn(II)–Aβ42 (Homo sapiens, UniProt P05067); assay: Aβ42 aggregation inhibition experiments; assay type: biochemical; conditions: 24 h; for MW distribution of Aβ42 species by gel/Western blot: [Aβ42] 25 μM, [ZnCl2] 25 μM, [flavonoid] 50 μM, pH 7.4, 37 °C; for morphology of Aβ42 aggregates by TEM: Zn(II)–Aβ42, [flavonoid] 50 μM
How it was run: (§1)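 Freshly prepared Aβ42 (25 μM), metal-free or with ZnCl2 (25 μM), incubated with test compound (50 μM) at pH 7.4, 37 °C, for 24 h with constant agitation. Species sizes were resolved by gel/Western blot probed with anti-Aβ antibody 6E10. Band intensities were quantified and normalized to the matching untreated control (ISample/IControl). Aggregate morphology was imaged by TEM.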

[3] = Trolox equivalent antioxidant capacity; conditions: TEAC assay, result in words
How it was run: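 Radical quenching was measured with the cationic radical of 2,2′-azino-bis(3-ethylbenzthiazoline-6-sulphonic acid) as substrate, in EtOH at 25 °C. Absorbance was read at 734 nm, and capacity is expressed relative to the vitamin E analog Trolox as Trolox equivalents.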

[4] = biological target: preformed metal-free Aβ42 aggregates (Homo sapiens, UniProt P05067); assay: Aβ42 disaggregation experiments; assay type: biochemical; conditions: preformed aggregates (24 h) then [flavonoid] 50 μM 24 h, pH 7.4
How it was run: (§2)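 Aβ42 (25 μM), with or without metal ions, was pre-incubated for 24 h to form aggregates, then exposed to test compound for a further 24 h. Species sizes were analysed by gel/Western blot with anti-Aβ antibody 6E10. Band intensities were quantified as a ratio to the matching control (ISample/IControl). Morphology was examined by TEM.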

[5] = biological target: metal-free Aβ42 (Homo sapiens, UniProt P05067); assay: Aβ42 aggregation inhibition experiments; assay type: biochemical; conditions: [Aβ42] 25 μM, [flavonoid] 50 μM, pH 7.4, 37 °C, 24 h
How it was run: as §1

[6] = biological target: Electrophorus electricus AChE (eeAChE) (Electrophorus electricus, UniProt O42275); assay: AChE activity assay; assay type: biochemical; conditions: for inhibition of the activity of AChE: eeAChE, result in words; for IC50: AChE IC50, eeAChE, fluorometric assay
[7] = Interaction with Cu; assay type: physicochemical; conditions: UV-Vis; indicative of oxidation
How it was run: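 UV-Vis absorption spectra of test compound (25 μM) recorded with CuCl2 at 0, 12.5, 25, 50 and 125 μM. Medium was 20 mM HEPES, pH 6.6, 150 mM NaCl, or EtOH for some compounds. Additional spectra were taken after adding 0.5, 1 and 2 equiv of CuCl2.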

[8] = biological target: preformed Cu(II)–Aβ42 aggregates (Homo sapiens, UniProt P05067); assay: Aβ42 disaggregation experiments; assay type: biochemical
How it was run: as §2

[9] = biological target: preformed Zn(II)–Aβ42 aggregates (Homo sapiens, UniProt P05067); assay: Aβ42 disaggregation experiments; assay type: biochemical
How it was run: as §2

Sequence of Zn(II)–Aβ42 (P05067 672-713): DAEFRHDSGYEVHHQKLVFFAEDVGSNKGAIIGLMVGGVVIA
Sequence of Cu(II)–Aβ42 (P05067 672-713): as above
Sequence of preformed metal-free Aβ42 aggregates (P05067 672-713): as above
Sequence of preformed Cu(II)–Aβ42 aggregates (P05067 672-713): as above
Sequence of metal-free Aβ42 (P05067 672-713): as above
Sequence of Electrophorus electricus AChE (eeAChE) (O42275 24-633): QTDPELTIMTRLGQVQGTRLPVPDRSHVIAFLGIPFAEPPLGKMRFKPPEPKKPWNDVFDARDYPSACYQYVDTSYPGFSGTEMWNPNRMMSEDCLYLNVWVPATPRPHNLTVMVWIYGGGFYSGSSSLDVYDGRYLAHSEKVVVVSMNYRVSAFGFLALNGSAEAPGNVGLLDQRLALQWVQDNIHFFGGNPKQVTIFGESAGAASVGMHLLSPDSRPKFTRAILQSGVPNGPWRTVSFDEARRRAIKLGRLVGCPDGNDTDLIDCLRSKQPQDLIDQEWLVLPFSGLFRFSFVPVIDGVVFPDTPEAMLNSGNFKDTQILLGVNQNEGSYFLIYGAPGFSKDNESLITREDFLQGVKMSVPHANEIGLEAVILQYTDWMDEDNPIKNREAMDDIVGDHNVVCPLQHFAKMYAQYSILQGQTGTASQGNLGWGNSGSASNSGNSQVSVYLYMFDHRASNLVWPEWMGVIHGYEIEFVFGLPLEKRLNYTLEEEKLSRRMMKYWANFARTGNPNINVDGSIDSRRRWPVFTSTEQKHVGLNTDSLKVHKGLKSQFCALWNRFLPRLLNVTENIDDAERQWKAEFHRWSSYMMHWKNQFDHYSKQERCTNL
Sequence of preformed Zn(II)–Aβ42 aggregates (P05067 672-713): as the sequence (P05067 672-713) above

Structure (SMILES)	MW distribution of Aβ42 species by gel/Western blot [1]	MW distribution of Aβ42 species by gel/Western blot [2]	radical scavenging activity, compared to Trolox [3]	MW distribution of Aβ42 species by gel/Western blot [4]	MW distribution of Aβ42 species by gel/Western blot [5]	inhibition of the activity of AChE [6]	IC50 [6] [µM]	morphology of Aβ42 aggregates by TEM [1]	morphology of Aβ42 aggregates by TEM [2]	absorption band at ca. 400–440 nm at greater Cu(II) concentrations [7]	morphology of preformed aggregates by TEM [8]	morphology of preformed aggregates by TEM [9]
O=c1cc(-c2ccc(O)cc2)oc2cc(O)cc(O)c12 [Api, Apigenin]	did not exhibit significant reactivity	did not exhibit significant reactivity	negligible	did not exhibit notable reactivity	did not exhibit significant reactivity	not inhibited						
O=c1cc(-c2ccccc2)oc2cc(O)cc(O)c12 [Chr, chrysin]	did not exhibit significant reactivity	did not exhibit significant reactivity	negligible	did not exhibit notable reactivity	did not exhibit significant reactivity	not inhibited						
O=c1c(O)c(-c2ccccc2)oc2cccc(O)c12 [DHF, 3,5-dihydroxyflavone]	did not exhibit significant reactivity	did not exhibit significant reactivity		did not exhibit notable reactivity	did not exhibit significant reactivity		> 2					
O=c1c(-c2ccccc2)coc2cc(O)cc(O)c12 [DHIF, 5,7-dihydroxyisoflavone]	did not exhibit significant reactivity	did not exhibit significant reactivity	negligible	did not exhibit notable reactivity	did not exhibit significant reactivity							
O=c1c(O)c(-c2ccccc2)oc2cc(O)cc(O)c12 [Gal, galangin]	did not exhibit significant reactivity	did not exhibit significant reactivity		did not exhibit notable reactivity	did not exhibit significant reactivity			did not significantly alter the morphologies	fibrillar aggregates similar to those from the compound-free Zn(II)–Aβ42 sample			
O=c1c(-c2ccc(O)cc2)coc2cc(O)cc(O)c12 [Gen, genistein]	did not exhibit significant reactivity	did not exhibit significant reactivity		did not exhibit notable reactivity	did not exhibit significant reactivity							
O=c1cc(-c2ccccc2)oc2cccc(O)c12 [HF, 5-hydroxyflavone]	did not exhibit significant reactivity	did not exhibit significant reactivity	negligible	did not exhibit notable reactivity	did not exhibit significant reactivity	not inhibited	> 2	did not significantly alter the morphologies	fibrillar aggregates similar to those from the compound-free Zn(II)–Aβ42 sample			
O=c1c(-c2ccccc2)coc2cccc(O)c12 [HIF, 5-hydroxyisoflavone]	did not exhibit significant reactivity	did not exhibit significant reactivity	negligible	did not exhibit notable reactivity	did not exhibit significant reactivity	not inhibited						
O=c1c(O)c(-c2ccc(O)cc2)oc2cc(O)cc(O)c12 [Kae, kaempferol]	increased the signal in the range of ca. 7–50 kDa	did not significantly influence		did not impact	did not significantly influence			amorphous assemblies distinct from native Aβ42 fibrils	fibrillar aggregates similar to those from the compound-free Zn(II)–Aβ42 sample	diminished	a mixture of amorphous aggregates and thinner chopped fibrils	
O=c1cc(-c2ccc(O)c(O)c2)oc2cc(O)cc(O)c12 [Lut, luteolin]	increased the signal in the range of ca. 7–50 kDa	altered the aggregation of Zn(II)–Aβ42, resulting in diverse MW distributions from ca. 15 to 50 kDa		did not impact	minor change			decreased the degree of branching in the fibrils	thinner chopped fibrils		a mixture of amorphous aggregates and thinner chopped fibrils	
O=c1c(-c2ccc(O)c(O)c2)coc2cc(O)cc(O)c12 [Oro, orobol]	significantly decreased the band intensity of the entire range (7–270 kDa)	altered the aggregation of Zn(II)–Aβ42, resulting in diverse MW distributions from ca. 15 to 50 kDa		very mildly varied the MW distribution	minor change			thinner and shorter aggregates	thinner chopped fibrils		a mixture of amorphous aggregates and thinner chopped fibrils	shorter fibrils
O=c1c(O)c(-c2ccc(O)c(O)c2)oc2cc(O)cc(O)c12 [Que, Quercetin]	increased the smearing band intensity at ca. 7–270 kDa	altered the aggregation of Zn(II)–Aβ42, resulting in diverse MW distributions from ca. 15 to 50 kDa		very mildly varied the MW distribution	minor change			significantly shorter fibrillar aggregates	thinner chopped fibrils	diminished	a mixture of amorphous aggregates and thinner chopped fibrils	shorter fibrils
